How the values were obtained:
Acetylcholinesterase [1] = target: T1, Acetylcholinesterase (Homo sapiens, UniProt P22303); assay: In vitro inhibitory concentration against purified Acetylcholinesterase of human erythrocytes; value ranges from 13.6-198
Butyrylcholinesterase [2] = target: T2, Butyrylcholinesterase (Equus caballus, UniProt Q9N1N9); assay: In vitro inhibitory concentration against Butyrylcholinesterase of horse serum; value ranges from 2.77-15.4
Summary of the method: (§1)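 Ellman assay followed, with 200 µM butyrylthiocholine as substrate. Runs were in triplicate with four-point dose-response curves. IC50 and fiducial limits came from log concentration versus % inhibition.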

Acetylcholinesterase [3] = target: T1, Acetylcholinesterase; assay: In vitro inhibitory concentration against purified Acetylcholinesterase of human erythrocytes; value ranges from 2.2-6.4
Butyrylcholinesterase [4] = target: T2, Butyrylcholinesterase; assay: In vitro inhibitory concentration against Butyrylcholinesterase of horse serum; value ranges from 0.22-1.54; summary of the method: as §1
[5] = target: T3, Amine oxidase [flavin-containing] B (Rattus norvegicus, UniProt P19643); design: species or system Brain
T3 sequence (P19643 whole entry): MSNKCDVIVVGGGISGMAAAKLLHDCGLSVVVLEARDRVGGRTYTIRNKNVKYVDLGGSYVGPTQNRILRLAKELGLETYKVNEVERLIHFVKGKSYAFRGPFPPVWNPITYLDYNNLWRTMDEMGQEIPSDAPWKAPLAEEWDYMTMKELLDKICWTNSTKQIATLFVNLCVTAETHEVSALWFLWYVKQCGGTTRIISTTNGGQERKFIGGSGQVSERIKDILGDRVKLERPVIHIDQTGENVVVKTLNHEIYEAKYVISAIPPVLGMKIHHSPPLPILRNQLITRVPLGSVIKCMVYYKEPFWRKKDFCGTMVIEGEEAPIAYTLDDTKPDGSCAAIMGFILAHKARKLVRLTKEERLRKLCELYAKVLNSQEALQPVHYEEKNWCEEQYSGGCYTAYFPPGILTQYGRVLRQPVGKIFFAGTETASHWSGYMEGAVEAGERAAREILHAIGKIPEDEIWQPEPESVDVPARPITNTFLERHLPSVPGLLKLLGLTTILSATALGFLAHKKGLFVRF

[6] = target: T4, Amine oxidase [flavin-containing] A (Rattus norvegicus, UniProt P21396); assay: In vitro inhibitory concentration against Monoamine oxidase A of rat brain homogenates; value ranges from 1.7-3.9; type: tissue-based
T4 sequence (P21396 whole entry): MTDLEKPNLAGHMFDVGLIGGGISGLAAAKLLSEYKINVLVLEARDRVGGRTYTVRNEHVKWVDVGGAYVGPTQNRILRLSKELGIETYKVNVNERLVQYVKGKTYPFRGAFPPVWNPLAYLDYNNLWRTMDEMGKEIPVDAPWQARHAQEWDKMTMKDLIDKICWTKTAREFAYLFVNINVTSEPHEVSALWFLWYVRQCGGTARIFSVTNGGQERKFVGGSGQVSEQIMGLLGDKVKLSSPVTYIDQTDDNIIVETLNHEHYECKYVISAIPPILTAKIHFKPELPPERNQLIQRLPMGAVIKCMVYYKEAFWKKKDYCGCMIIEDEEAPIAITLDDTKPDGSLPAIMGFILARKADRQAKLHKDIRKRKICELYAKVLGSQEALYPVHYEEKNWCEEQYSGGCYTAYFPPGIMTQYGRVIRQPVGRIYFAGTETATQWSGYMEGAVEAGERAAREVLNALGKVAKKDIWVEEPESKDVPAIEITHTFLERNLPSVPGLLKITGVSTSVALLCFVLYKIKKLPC

Acetylcholinesterase [7] = target: T1, Acetylcholinesterase; assay: In vitro inhibitory concentration against purified Acetylcholinesterase of human erythrocytes; value ranges from 2.0-15.2
Butyrylcholinesterase [8] = target: T2, Butyrylcholinesterase; assay: In vitro inhibitory concentration against Butyrylcholinesterase of horse serum; value ranges from 4.8-73.9; summary of the method: as §1
[9] = target: T3, Amine oxidase [flavin-containing] B; assay: In vitro inhibitory concentration against Monoamine oxidase B of rat brain homogenates; type: tissue-based
[10] = target: T4, Amine oxidase [flavin-containing] A; assay: In vitro inhibitory concentration against Monoamine oxidase A of rat brain homogenates; type: tissue-based
Acetylcholinesterase [11] = target: T1, Acetylcholinesterase; assay: In vitro inhibitory concentration against purified Acetylcholinesterase of human erythrocytes; value ranges from 0.16-0.18
Butyrylcholinesterase [12] = target: T2, Butyrylcholinesterase; assay: In vitro inhibitory concentration against Butyrylcholinesterase of horse serum; value ranges from 0.23-0.26; summary of the method: as §1
[13] = target: T4, Amine oxidase [flavin-containing] A; assay: In vitro inhibitory concentration against Monoamine oxidase A of rat brain homogenates; value ranges from 230-820; type: tissue-based
Acetylcholinesterase [14] = target: T1, Acetylcholinesterase; assay: In vitro inhibitory concentration against purified Acetylcholinesterase of human erythrocytes
[15] = target: T4, Amine oxidase [flavin-containing] A; assay: In vitro inhibitory concentration against Monoamine oxidase A of rat brain homogenates; value ranges from 75-240; type: tissue-based
[16] = target: T3, Amine oxidase [flavin-containing] B; assay: In vitro inhibitory concentration against Monoamine oxidase B of rat brain homogenates; value ranges from 77-123
Acetylcholinesterase [17] = target: T1, Acetylcholinesterase; assay: In vitro inhibitory concentration against purified Acetylcholinesterase of human erythrocytes; value ranges from 8.6-49.9
Acetylcholinesterase [18] = target: T1, Acetylcholinesterase; assay: In vitro inhibitory concentration against purified Acetylcholinesterase of human erythrocytes; value ranges from 7.3-50.4
[19] = target: T3, Amine oxidase [flavin-containing] B; assay: In vitro inhibitory concentration against Monoamine oxidase B of rat brain homogenates; value ranges from 0.4-1.3; type: tissue-based
[20] = target: T4, Amine oxidase [flavin-containing] A; assay: In vitro inhibitory concentration against Monoamine oxidase A of rat brain homogenates; value ranges from 0.5-1.4; type: tissue-based
Acetylcholinesterase [21] = target: T1, Acetylcholinesterase; assay: In vitro inhibitory concentration against purified Acetylcholinesterase of human erythrocytes; value ranges from 1.66-3.14
[22] = target: T4, Amine oxidase [flavin-containing] A; assay: In vitro inhibitory concentration against Monoamine oxidase A of rat brain homogenates; value ranges from 0.47; type: tissue-based

T2 sequence (Q9N1N9 whole entry): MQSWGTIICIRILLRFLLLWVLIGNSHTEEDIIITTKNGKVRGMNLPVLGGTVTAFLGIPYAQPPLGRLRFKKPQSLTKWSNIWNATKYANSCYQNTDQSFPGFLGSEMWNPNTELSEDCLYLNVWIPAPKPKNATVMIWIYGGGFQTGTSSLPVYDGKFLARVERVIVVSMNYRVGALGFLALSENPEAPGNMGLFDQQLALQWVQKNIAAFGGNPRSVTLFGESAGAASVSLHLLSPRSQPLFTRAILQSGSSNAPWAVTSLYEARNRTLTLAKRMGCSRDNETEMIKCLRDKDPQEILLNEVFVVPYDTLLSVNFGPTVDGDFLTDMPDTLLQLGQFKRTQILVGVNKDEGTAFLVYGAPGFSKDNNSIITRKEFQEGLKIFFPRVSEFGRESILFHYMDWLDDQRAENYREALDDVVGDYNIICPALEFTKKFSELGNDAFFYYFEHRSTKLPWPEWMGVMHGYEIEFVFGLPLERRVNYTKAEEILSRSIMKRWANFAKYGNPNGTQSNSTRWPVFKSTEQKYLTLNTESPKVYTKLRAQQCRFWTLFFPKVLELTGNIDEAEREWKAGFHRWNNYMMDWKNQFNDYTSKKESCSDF
T1 sequence (P22303 whole entry): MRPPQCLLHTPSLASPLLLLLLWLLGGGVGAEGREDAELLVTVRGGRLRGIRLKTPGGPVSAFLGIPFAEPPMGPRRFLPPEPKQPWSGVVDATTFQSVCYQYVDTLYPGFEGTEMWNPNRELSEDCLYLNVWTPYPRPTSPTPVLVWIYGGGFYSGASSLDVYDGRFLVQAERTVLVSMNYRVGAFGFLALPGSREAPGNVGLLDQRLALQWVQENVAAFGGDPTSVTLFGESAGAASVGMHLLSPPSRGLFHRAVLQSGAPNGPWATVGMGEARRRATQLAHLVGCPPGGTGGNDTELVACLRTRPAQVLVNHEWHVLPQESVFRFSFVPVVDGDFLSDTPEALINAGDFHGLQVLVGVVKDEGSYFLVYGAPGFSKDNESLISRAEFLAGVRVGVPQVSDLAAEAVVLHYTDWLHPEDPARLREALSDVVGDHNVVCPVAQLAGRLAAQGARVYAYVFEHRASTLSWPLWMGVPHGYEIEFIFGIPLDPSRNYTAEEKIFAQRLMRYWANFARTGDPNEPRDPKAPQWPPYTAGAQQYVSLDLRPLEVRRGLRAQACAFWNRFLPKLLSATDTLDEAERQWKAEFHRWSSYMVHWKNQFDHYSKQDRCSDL

Molecule `C#CCNC1CCc2ccc(OC(=O)N(C)C3CCCCC3)cc21` (stereo not drawn) has an IC50 (Acetylcholinesterase [1]) of 41.2 µM and an IC50 (Butyrylcholinesterase [2]) of 5.56 µM.
With `C#CCN(C)[C@@H](C)Cc1cccc(OC(=O)N(C)CCCCCC)c1` the IC50 (Acetylcholinesterase [3]) was 3.4 µM.
With `C#CCNCCc1cccc(OC(=O)N(C)CC)c1` the IC50 (Butyrylcholinesterase [4]) was 0.54 µM, the IC50 [5] was 7.8 µM and the IC50 [6] was 2.6 µM.
`C#CCN[C@H]1CCc2ccc(OC(=O)N(C)CCC)cc21` showed an IC50 (Acetylcholinesterase [7]) of 8.5 µM, an IC50 (Butyrylcholinesterase [8]) of 12.4 µM and an IC50 [9] greater than 1000 µM. For the same molecule, the IC50 [10] was greater than 1000 µM.
Work on `C#CC(C)NCCc1cccc(OC(=O)N(C)C)c1` (stereo not drawn) yielded an IC50 (Acetylcholinesterase [11]) of 0.17 µM, an IC50 (Butyrylcholinesterase [12]) of 0.24 µM and an IC50 [9] greater than 1000 µM. For the same molecule, the IC50 [13] was 440 µM.
`C#CCNC1CCc2ccc(OC(=S)N(C)C)cc21` (stereo not drawn) was tested, and the IC50 (Acetylcholinesterase [14]) was greater than 500 µM, the IC50 [15] was 130 µM and the IC50 [16] was 98 µM.
Molecule `C#CCN(CC)C1CCc2ccc(OC(=O)N(C)C)cc21` (stereo not drawn) has an IC50 (Acetylcholinesterase [17]) of 17.9 µM.
Molecule `C#CCN(C)CCc1cccc(OC(=O)N(C)CC)c1` has an IC50 (Acetylcholinesterase [18]) of 16.6 µM, an IC50 [19] of 0.8 µM and an IC50 [20] of 0.8 µM.
With `CN(C)C(=O)Oc1ccc2c(c1)C(N(C)C)CC2` (stereo not drawn) the IC50 (Acetylcholinesterase [21]) was 2.15 µM.
With `C#CCNC1CCc2ccc(O)cc21` (stereo not drawn) the IC50 [22] was 0.67 µM.

— ChEMBL document CHEMBL1135657, “Novel dual inhibitors of AChE and MAO derived from hydroxy aminoindan and phenethylamine as potential treatment for Alzheimer's disease” (J Med Chem, 2002)
